The results in this text go back to ChEMBL document CHEMBL1121928, “Pyrazolo[3,4-d]pyrimidine ribonucleosides as anticoccidials. 1. Synthesis and activity of some nucleosides of purines and 4-(alkylthio)pyrazolo[3,4-d]pyrimidines” (J Med Chem, 1982).

Series [1] concerns Eimeria tenella. As to the kind of experiment: Inhibition Eimeria tenella growth. Type of series: functional. The conditions noted are these: read-out: MEC. The procedure, abridged:
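E. tenella (Weybridge strain) grown in vitro in embryonic chick liver cells. Toxicity to the host liver cells was scored in the same culture system.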

The species named for series [2] is Gallus gallus. As to the kind of experiment: Number of chicks cleared of Eimeria tenella lesions out of a group of 5 when given in a diet of 400 ppm. Type of series: functional. An outline of the steps:
(§1)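 One-week-old chicks were given a simultaneous infection of E. tenella (Weybridge strain) and E. acervulina (Ongar strain). Infection took place 1 day after medication began. Compound was mixed into the diet and fed ad libitum until the end of the test.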

Series [3] is filed under the species Gallus gallus. Description: Number of chicks cleared of eimeria tenella lesions out of a group of 5 when given in the diet at 200 ppm. The format is functional. The procedure, abridged:
(§2)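 One-week-old chicks infected with E. tenella (Weybridge strain) together with E. acervulina (Ongar strain) one day after medication began. Compound mixed into the diet and fed ad libitum until the end of the test.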

The species entered for series [4] is Gallus gallus. Description: Number of chicks cleared of eimeria tenella lesions out of a group of 5 when given in the diet at 100 ppm. Type of series: functional. The procedure, abridged:
as §1

For series [5], the species on record is Gallus gallus. As to the kind of experiment: Number of chicks cleared of eimeria tenella lesions out of a group of 5 when given in the diet at 50 p.p.m. The format is functional. An outline of the steps:
as §1

The species named for series [6] is Gallus gallus. Description: Number of chicks cleared of eimeria tenella lesions out of a group of 5 when given in the diet at 25 p.p.m. Type of series: functional. An outline of the steps:
as §1

The species named for series [7] is Gallus gallus. Description: Number of chicks cleared of eimeria tenella lesions out of a group of 5 when given in the diet at 200 p.p.m. The format is functional. The procedure, abridged:
as §1

The species named for series [8] is Gallus gallus. As to the kind of experiment: Number of chicks cleared of eimeria tenella lesions out of a group of 5 when given in the diet at 400 p.p.m. Type of series: functional. An outline of the steps:
as §1

Series [9] is filed under the species Gallus gallus. As to the kind of experiment: Number of chicks out of a group of five that died due to toxicity when given in the diet at 100 ppm. The format is organism-based. The conditions noted are these: chicken, in vivo, po. An outline of the steps:
as §2

Series [10] is filed under the species Gallus gallus. As to the kind of experiment: Number of chicks out of a group of five that died due to toxicity when given in the diet at 200 ppm. The format is organism-based. The conditions noted are these: chicken, in vivo, po. The procedure, abridged: as §2
For series [11], the species on record is Gallus gallus. Description: Number of chicks cleared of eimeria tenella lesions out of a group of 5 when given in the diet at 100 p.p.m. The format is functional. An outline of the steps:
as §1

For series [12], the species on record is Gallus gallus. Description: Number of chicks out of a group of five that died due to toxicity when given in the diet at 400 ppm. Type of series: organism-based. The following applies: chicken, in vivo, po. An outline of the steps:
as §2

The species entered for series [13] is Gallus gallus. As to the kind of experiment: Number of chicks cleared of eimeria tenella lesions out of a group of 5 when given in the diet at 400 ppm. The format is functional. An outline of the steps:
as §1

With `CSc1ncnc2[nH]cnc12`, the minimal effective concentration in series [1] was above 20 µg/mL.

`CSc1[nH]cnc2nncc1-2`: the minimal effective concentration in [1] turned out to be 20 µg/mL.

Turning to `CSc1ncnc2c1ncn2[C@@H]1O[C@H](CO)[C@@H](O)[C@@H]1O`, the minimal effective concentration in [1] is above 20 µg/mL.

As for `CCCCCSc1ncnc2[nH]cnc12`, in [1], the minimal effective concentration worked out at 20 µg/mL.

On to `CSc1nc(N)nc2c1ncn2[C@@H]1O[C@H](CO)[C@@H](O)[C@H]1O`, for which the minimal effective concentration in [1] was 50 µg/mL.

Turning to `CSc1ncnc2c1ncn2[C@H]1C[C@H](O)[C@@H](CO)O1`, in [1], the minimal effective concentration is 50 µg/mL.

As for `CSc1ncnc2c1nnn2[C@@H]1O[C@H](CO)[C@@H](O)[C@H]1O`, in [1], the minimal effective concentration came out at 1.25 µg/mL.

Take `CCSc1[nH]cnc2ncnc1-2`: in series [1], the minimal effective concentration is above 20 µg/mL.

In the case of `CCCCCSc1[nH]cnc2nncc1-2`, the minimal effective concentration in series [1] worked out at 5 µg/mL.

On to `CCSc1[nH]cnc2nncc1-2`, for which the No. of chicks in series [2] is recorded as 0.

With `CSc1ncnc2c1ncn2[C@@H]1O[C@H](CO)[C@@H](O)[C@H]1O`, in [1], the minimal effective concentration came out at 0.31 µg/mL.

With `CCSc1ncnc2c1ncn2[C@@H]1O[C@H](CO)[C@@H](O)[C@H]1O`, the minimal effective concentration in [1] turned out to be 1.25 µg/mL.

Regarding `C/C=C/CSc1ncnc2c1cnn2C1O[C@H](CO)[C@@H](O)[C@H]1O` (stereo partly specified), the No. of chicks is reported as 5 in [3], 4 in [4], 0 in series [5] and 0 in [6]. Moreover, the minimal effective concentration in [1] was 0.019 µg/mL.

`OC[C@H]1OC(n2ncc3c(S)ncnc32)[C@H](O)[C@@H]1O` (stereo partly specified) registered a No. of chicks in series [7] of 2. In addition, in series [1], the minimal effective concentration was 0.31 µg/mL.

For the compound `CSc1ncnc2c1cnn2C1O[C@H](CO)[C@@H](O)[C@H]1O` (stereo partly specified), the No. of chicks in series [8] stood at 1; in [9], 1; in series [10], 2; in series [11] it was 2; in series [7] it was 3; in series [12] it was 4. Also, the figures for the No. of chicks in series [5] and in series [6] were 2 and 0, respectively. Moreover, in series [1], the minimal effective concentration worked out at 0.03 µg/mL.

For the compound `OC[C@H]1OC(n2ncc3cncnc32)[C@H](O)[C@@H]1O` (stereo partly specified), the No. of chicks in series [7] was found to be 1. Further, the minimal effective concentration in series [1] is 1.3 µg/mL.

For the compound `C=CCSc1ncnc2c1cnn2C1O[C@H](CO)[C@@H](O)[C@H]1O` (stereo partly specified), the No. of chicks in series [3] is reported as 5; in series [4], 5; in series [5], 2; in series [6], 1. The minimal effective concentration in [1] came to 0.019 µg/mL.

For `CSc1nccc2c1ncn2C1O[C@H](CO)[C@@H](O)[C@H]1O` (stereo partly specified), the minimal effective concentration in [1] is above 20 µg/mL.

As for `CSc1nc(C)nc2c1ncn2C1O[C@H](CO)[C@@H](O)[C@H]1O` (stereo partly specified), the minimal effective concentration in series [1] was above 25 µg/mL.

As for `CCSc1ncnc2c1cnn2C1O[C@H](CO)[C@@H](O)[C@H]1O` (stereo partly specified), the No. of chicks in series [11] is on record as 5; in series [7] it was 5; in series [5] it was 5; in [6], 2. Moreover, the minimal effective concentration in series [1] was 0.31 µg/mL.

`COC(=O)CSc1ncnc2c1cnn2C1O[C@H](CO)[C@@H](O)[C@H]1O` (stereo partly specified) yielded a No. of chicks in [3] of 0. For the same compound, the minimal effective concentration in [1] came out at 20 µg/mL.

As to `CCCCCSc1ncnc2c1ncn2C1O[C@H](CO)[C@@H](O)[C@H]1O` (stereo partly specified), the minimal effective concentration in series [1] was above 50 µg/mL.

In turn, `OC[C@H]1OC(n2ncc3c(SC4CCCC4)ncnc32)[C@H](O)[C@@H]1O` (stereo partly specified) showed a No. of chicks in series [3] of 1. Also, in [1], the minimal effective concentration came out at 5 µg/mL.

Regarding `CCCCCSc1ncnc2c1cnn2C1O[C@H](CO)[C@@H](O)[C@H]1O` (stereo partly specified), the No. of chicks in series [3] is recorded as 5; in series [4] it was 3; in series [5], 0; in [6], 0. The minimal effective concentration in series [1] was determined as 0.31 µg/mL.

On to `CCCCSc1ncnc2c1cnn2C1O[C@H](CO)[C@@H](O)[C@H]1O` (stereo partly specified), for which the No. of chicks in [3] stood at 5; in [4], 1; in series [5], 0; in series [6] it was 0. In series [1], the minimal effective concentration was 0.019 µg/mL.

`CCCCCCSc1ncnc2c1cnn2C1O[C@H](CO)[C@@H](O)[C@H]1O` (stereo partly specified): the No. of chicks worked out at 5 in series [3], 2 in series [4], 0 in series [5] and 0 in [6]. Moreover, the minimal effective concentration in series [1] was determined as 0.019 µg/mL.

In the case of `CC(C)Sc1ncnc2c1cnn2C1O[C@H](CO)[C@@H](O)[C@H]1O` (stereo partly specified), the No. of chicks in series [8] came out at 0. The minimal effective concentration in series [1] is 0.019 µg/mL.

Compound `CCOP(=O)(CCSc1ncnc2c1cnn2C1O[C@H](CO)[C@@H](O)[C@H]1O)OCC` (stereo partly specified) returned a No. of chicks in [3] of 1. Moreover, the minimal effective concentration in [1] was 5 µg/mL.

In series [7], `CCCCCCCSc1ncnc2c1cnn2C1O[C@H](CO)[C@@H](O)[C@H]1O` (stereo partly specified) yielded a No. of chicks of 1. In addition, in series [1], the minimal effective concentration worked out at 0.31 µg/mL.

With `CSc1nc(SC)c2ncn(C3O[C@H](CO)[C@@H](O)[C@H]3O)c2n1` (stereo partly specified), in series [1], the minimal effective concentration is above 50 µg/mL.

`CC(=O)CSc1ncnc2c1cnn2C1O[C@H](CO)[C@@H](O)[C@H]1O` (stereo partly specified) came in with a No. of chicks in series [3] of 0. Further, in series [1], the minimal effective concentration was above 20 µg/mL.

As to `CCCSc1ncnc2c1cnn2C1O[C@H](CO)[C@@H](O)[C@H]1O` (stereo partly specified), the No. of chicks was determined as 1 in series [11], 4 in [7], 0 in [5] and 0 in series [6]. In addition, the minimal effective concentration in series [1] turned out to be 0.019 µg/mL.

`Sc1ncnc2nc[nH]c12` [MERCAPTOPURINE ANHYDROUS]: the minimal effective concentration in series [1] was above 20 µg/mL.

Turning to `Nc1nc(=S)c2ncn([C@@H]3O[C@H](CO)[C@@H](O)[C@H]3O)c2[nH]1` [THIOGUANOSINE], the minimal effective concentration in [1] was above 50 µg/mL.

In the case of `OC[C@H]1O[C@@H](n2cnc3c(S)ncnc32)[C@H](O)[C@@H]1O` [THIOINOSINE], the minimal effective concentration in series [1] was above 20 µg/mL.

For `Sc1ncnc2[nH]ncc12` [TISOPURINE], the No. of chicks in series [13] came to 0. Further, in [1], the minimal effective concentration was above 20 µg/mL.
